Experimental data published in ChEMBL document CHEMBL1154192, “A series of 1, 2-coupled indane dimers with mast cell stabilisation and smooth muscle relaxation properties” (Eur J Med Chem, 2009).
pIC50: −log10 of the molar value.

What was measured:
Mast cell = test: Inhibition of compound 48/80-induced histamine release in Wistar rat peritoneal mast cell at 20 uM treated 10 mins before compound 48/80 challenge; format: functional
Procedure, shortened: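 Peritoneal cells were lavaged from female Wistar rats (250–350 g) into prewarmed (37 °C) HEPES-buffered salt solution, without purification. Cells were centrifuged, washed three times and held at 4 °C. Inhibition is given as percentage of stimulated release, mean ± SEM, n = 5–10.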

Ileum [1] = test: Inhibition of calcium-induced contraction in guinea pig ileum at 10 uM; format: functional; conditions: Cavia porcellus
Procedure, shortened: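 Guinea-pig ileum was suspended in calcium-free Krebs solution containing 45 mM K+ and contracted by bringing bath calcium to 2.5 mM (sustained >40 min). At stable maximal contracture a single 1 × 10⁻⁵ M concentration was added. Inhibition is given as percentage of stimulated contraction, mean ± SEM, n = 6–12.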

Ileum [2] = test: Inhibition of calcium-induced contraction in guinea pig ileum; format: functional, tissue-based; conditions: Cavia porcellus
Procedure, shortened: (§1)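 Isolated guinea-pig ileum in high-potassium (45 mM), calcium-free modified Krebs solution. Sustained contractures (>40 min) were elicited by raising bath CaCl2 to 2.5 mM. Once contraction reached a stable maximum, compound was added cumulatively (3 × 10⁻⁸ – […]). IC50 was calculated from the concentration-effect curve.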

Ileum [3] = test: Inhibition of calcium-induced contraction in guinea pig ileum at 0.03 to 10 uM; format: functional, tissue-based; conditions: Cavia porcellus; procedure, shortened: as §1
Ileum [4] = test: Inhibition of calcium-induced contraction in guinea pig ileum at 0.001 to 0.1 uM; format: functional, tissue-based; conditions: Cavia porcellus
Procedure, shortened: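 Isolated guinea-pig ileum in high-potassium (45 mM), calcium-free modified Krebs solution. CaCl2 was added to raise bath calcium to 2.5 mM, giving sustained (>40 min) contractures. At stable maximum, drug was added cumulatively at […] to 1 × 10^-7 M. Read-out was inhibition of contracture; IC50 was calculated from the concentration-effect curve.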

Ileum [5] = test: Inhibition of calcium-induced contraction in guinea pig ileum at 0.01 uM; format: functional; conditions: Cavia porcellus
Procedure, shortened: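 Isolated guinea-pig ileum in high-potassium (45 mM), calcium-free modified Krebs solution. Sustained (>40 min) contractures were elicited by raising bath calcium to 2.5 mM with CaCl2. At stable maximum, a single concentration (1 × 10^-8 M) was added. Inhibition was expressed as a percentage of stimulated values, mean ± SEM, n = 6.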

| SMILES | inhibition at 20 µM (Mast cell) [%] | inhibition at 10 µM (Ileum [1]) [%] | also measured |
| --- | --- | --- | --- |
| O=C(O)CC1(C2=CCc3ccccc32)Cc2ccccc2C1=O (stereo unspecified) | 10.3 | 1.8 |  |
| CCCCCC1(C2=CCc3ccccc32)Cc2ccccc2C1=O (stereo unspecified) | -3.2 | 18 |  |
| CCCC1(C2=CCc3ccccc32)Cc2ccccc2C1=O (stereo unspecified) | 41.2 | 51.7 |  |
| CC/C=C/CC1(C2=CCc3ccccc32)Cc2ccccc2C1O (stereo unspecified) | 49.7 | 25.6 |  |
| O=C1c2ccccc2CC1(Cc1ccccc1)C1=CCc2ccccc21 (stereo unspecified) | 24.7 | 18.9 |  |
| CCCC1(C2=CCc3ccccc32)Cc2ccccc2C1O (stereo unspecified) | -26 | 34.3 |  |
| CC/C=C/CC1(C2=CCc3ccccc32)Cc2ccccc2C1=O (stereo unspecified) | 32.5 | 19.9 |  |
| C=CCC1(C2=CCc3ccccc32)Cc2ccccc2C1O (stereo unspecified) | -35.5 | 79.5 | pIC50 (Ileum [2]): 5.21; pIC50 (Ileum [3]): 5.21 |
| CCC1(C2=CCc3ccccc32)Cc2ccccc2C1=O (stereo unspecified) | 19.4 | 49.6 |  |
| CC1(C2=CCc3ccccc32)Cc2ccccc2C1=O (stereo unspecified) | 15.6 | 41.3 |  |
| COC(=O)CC1(C2=CCc3ccccc32)Cc2ccccc2C1=O (stereo unspecified) | 21.9 | 20.5 |  |
| COC(=O)c1ccc(CC2(C3=CCc4ccccc43)Cc3ccccc3C2=O)cc1 (stereo unspecified) | -27.8 | 31.5 |  |
| O=C(O)c1cc(=O)c2c(OCC(O)COc3cccc4oc(C(=O)O)cc(=O)c34)cccc2o1 [CROMOLYN SODIUM] | 9.1 |  |  |
| COC(=O)C1=C(C)NC(C)=C(C(=O)OC)C1c1ccccc1[N+](=O)[O-] [NIFEDIPINE] |  |  | pIC50 (Ileum [4]): 7.83; inhibition at 0.01 µM (Ileum [5]): 48.1%; pIC50 (Ileum [2]): 7.83 |
| Cc1cc2c(c(C)c1CCO)C(=O)C(C)(C)C2 [PTEROSIN Z] |  |  | pIC50 (Ileum [2]): 5.89 |
